ChEMBL document CHEMBL2062505, “Thermodynamic Investigation of Inhibitor Binding to 1-Deoxy-D-Xylulose-5-Phosphate Reductoisomerase” (ACS Med Chem Lett, 2012)

Assays:
[1] = Inhibition of His6-tagged Plasmodium falciparum DXR expressed in Escherichia coli M15 using DXP as substrate preincubated for 5 mins
[2] = Inhibition of Escherichia coli DXR using DXP as substrate preincubated for 5 mins
[3] = system: Escherichia coli; test: Binding affinity to Escherichia coli DXR by isothermal titration […] assay in presence of 2 mM NADPH and 150 mM NaCl at 279 K and pH 7.6 and Mg2+
Summary of the method: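 Isothermal titration calorimetry of inhibitor titrated into E. coli DXR at 279 K, pH 7.6, with 2 mM NADPH, 150 mM NaCl and Mg2+. Ka and ΔH come from fitted titration curves, with ΔG and ΔS derived from them. Kd is taken as the inverse of Ka.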

[4] = system: Mycobacterium tuberculosis; test: Binding affinity to Mycobacterium tuberculosis DXR by isothermal titration […] assay in presence of 2 mM NADPH and 150 mM NaCl at 279 K and pH 7.6
[5] = system: Plasmodium falciparum; test: Binding affinity to His6-tagged Plasmodium falciparum DXR expressed in Escherichia coli M15 by isothermal titration […] assay in presence of 2 mM NADPH and 150 mM NaCl at 279 K and pH 7.6
Summary of the method: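 PfDXR gene cloned into pQE30, expressed in E. coli M15, and purified as His6-tagged protein. ITC run at 279 K, pH 7.6, with 2 mM Mn2+ and 2 mM NADPH. Ka and ΔH come from curve fitting, with Kd as the inverse of Ka.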

[6] = Inhibition of Mycobacterium tuberculosis DXR using DXP as substrate preincubated for 5 mins
[7] = system: Escherichia coli; test: Binding affinity to Escherichia coli DXR by isothermal titration […] assay in presence of 2 mM NADPH and 150 mM NaCl at 279 K and pH 8.5
Summary of the method: (§1)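 Isothermal titration calorimetry of inhibitor binding to E. coli DXR, run at 279 K with 2 mM NADPH and 150 mM NaCl. Titrations were done with Mg2+ or Mn2+ present, or with no divalent metal ion. Fitted curves gave ΔH and Ka, with ΔG and ΔS derived from them. Kd was taken as the inverse of Ka.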

[8] = system: Escherichia coli; test: Binding affinity to Escherichia coli DXR by isothermal titration […] assay in presence of 2 mM NADPH and 150 mM NaCl at 279 K and pH 7.6; summary of the method: as §1
[9] = system: Escherichia coli; test: Binding affinity to Escherichia coli DXR by isothermal titration […] assay in presence of 2 mM NADPH and 150 mM NaCl at 279 K and pH 8.5 and Mg2+
Summary of the method: (§2)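 Heat of inhibitor binding to E. coli DXR (EcDXR) was measured by isothermal titration calorimetry and fitted to binding curves. The fit gave the association constant Ka (M–1) and ΔH, with ΔG and ΔS also reported. Kd was taken as the inverse of Ka. The divalent metal ion (Mg2+ or Mn2+) was included in the titration.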

[10] = system: Escherichia coli; test: Binding affinity to Escherichia coli DXR by isothermal titration […] assay in presence of 2 mM NADPH and 150 mM NaCl at 279 K and pH 7.6 and Mn2+; summary of the method: as §2

CC(=O)N(O)CCCP(=O)(O)O [FR-900098]
Ki [1]: 11 nM | Ki [2]: 19 nM | Ka [3]: 7.14 ×10⁶ /M | Ka [4]: 1.79 ×10⁶ /M | Ka [5]: 1.28 ×10⁷ /M | Ki [6]: 130 nM

O=c1ccc(-c2ccccc2)cn1O [1-HYDROXY-5-PHENYLPYRIDIN-2(1H)-ONE]
Ki [1]: 14600 nM | Ka [7]: 2.55 ×10⁵ /M | Ki [2]: 700 nM | Ka [3]: 1.72 ×10⁵ /M | Ka [4]: 3.42 ×10⁵ /M | Ka [5]: 2.69 ×10⁵ /M | Ki [6]: 21800 nM | Ka [8]: 2.87 ×10⁵ /M

O=P(O)(O)Cc1ccccn1 [PYRIDIN-2-YLMETHYLPHOSPHONIC ACID]
Ki [1]: 3300 nM | Ka [7]: 4.89 ×10⁵ /M | Ki [2]: 2300 nM | Ka [3]: 4.93 ×10⁵ /M | Ka [4]: 6.29 ×10⁵ /M | Ka [5]: 8.77 ×10⁵ /M | Ki [6]: 1600 nM | Ka [8]: 4.31 ×10⁵ /M

O=CN(O)CCC(c1ccc(Cl)c(Cl)c1)P(=O)(O)O (centres undefined)
Ki [1]: 15 nM | Ki [2]: 58 nM | Ka [3]: 3.03 ×10⁶ /M | Ka [4]: 2.08 ×10⁶ /M | Ka [5]: 3.13 ×10⁶ /M | Ki [6]: 1200 nM

O=CN(O)CCCP(=O)(O)O [FOSMIDOMYCIN]
Ka [9]: 5.6 ×10⁶ /M | Ka [3]: 6.67 ×10⁶ /M | Ka [4]: 3.45 ×10⁶ /M | Ka [10]: 7.35 ×10⁶ /M | Ka [5]: 1.28 ×10⁷ /M

O=P(O)(O)Cc1ccc(-c2ccccc2)cn1
Ki [1]: 1100 nM | Ki [2]: 420 nM | Ka [3]: 4.83 ×10⁵ /M | Ka [4]: 4.44 ×10⁵ /M | Ka [5]: 4.67 ×10⁵ /M | Ki [6]: 3200 nM
